CHRM4 antagonist = blocks acetylcholine activation of human M4 receptor. P08173. CHO-hM4 cells, ACh EC80, Fluo-8 calcium fluorescence. inhibition, % at 3 µM. 360,000 compounds, 0.73% hits. AID 624125;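 active = inhibition above its plate's cutoff, the mean inhibition of sample wells plus 3 SD, cut at about 27% in these data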
Target sequence (P08173 whole entry, looked up): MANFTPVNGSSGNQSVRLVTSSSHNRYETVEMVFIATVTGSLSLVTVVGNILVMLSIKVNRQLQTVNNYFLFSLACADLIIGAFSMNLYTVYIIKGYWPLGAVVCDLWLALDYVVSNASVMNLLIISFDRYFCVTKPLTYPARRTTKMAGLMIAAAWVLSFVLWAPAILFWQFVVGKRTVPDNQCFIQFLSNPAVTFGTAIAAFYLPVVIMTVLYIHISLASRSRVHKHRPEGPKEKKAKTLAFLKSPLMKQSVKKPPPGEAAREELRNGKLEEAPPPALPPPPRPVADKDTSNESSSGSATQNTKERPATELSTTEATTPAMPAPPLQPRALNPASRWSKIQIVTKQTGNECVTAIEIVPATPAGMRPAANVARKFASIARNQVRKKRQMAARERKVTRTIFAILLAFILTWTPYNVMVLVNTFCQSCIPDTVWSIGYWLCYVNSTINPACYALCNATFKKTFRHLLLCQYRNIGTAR
CHRM5 agonist = agonists of human muscarinic M5 receptor (CHRM5). 360,000 compounds, 0.19% hits. activation, % at 3 µM. AID 624037. CHO-K1 hM5 cells, Fluo-8 calcium fluorescence; 0% DMSO wells, 100% maximal acetylcholine response. P08912;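 active = activation above the run's mean over test compounds plus 3 SD, cut at about 23% in these data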;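 note: signal is peak over basal fluorescence ratio across the kinetic read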
CHRM5 PAM = potentiates acetylcholine response at human M5 receptor | CHO-K1 hM5, Fluo-8 calcium, ACh EC20 PAM; 0% = ACh EC20, 100% = ACh EC100 | P08912 | 360,000 compounds, 0.3% hits | activation, % at 3 µM;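 active = activation above the run cutoff, the mean activation of all test compounds plus 3 SD, cut at about 18% in these data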
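Measured by: Fluo-8 calcium fluorescence; material: human M5 receptor in CHO-K1 cells; schedule: Post-acetylcholine fluorescence recording 140 s; benchmarks: low control EC20 acetylcholine (0%), high control EC100 acetylcholine (100%); read-out: Max/basal fluorescence ratio as % of EC20–EC100 ACh window; compound: single dose, 3 µM nominal final test concentration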
CHRM4 PAM = positive allosteric modulators of human muscarinic M4 receptor; P08173; CHO-K1 hM4/Gqi5, Fluo-8 calcium fluorescence, ACh EC20; 0% = ACh EC20, 100% = maximal ACh; activation, % at 3 µM; 360,000 compounds, 0.4% hits; AID 624126;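 active = activation above its plate's cutoff, the mean activation of sample wells plus 3 SD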
CHRM4 agonist = CHRM4 agonism in calcium assay; 360,000 compounds, 0.14% hits; CHO-K1 hM4/Gqi5, Fluo-8 calcium fluorescence; vehicle 0%, full acetylcholine response 100%; activation, % at 3 µM; P08173; AID 624127;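 active = activation above the run mean over all test wells plus 3 SD, cut at about 32% in these data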;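 note: peak over basal fluorescence ratio per well then scaled between controls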
M5 antag = antagonists of human muscarinic M5 receptor (CHRM5); inhibition, % at 3 µM; 360,000 compounds, 0.59% hits; CHO-hM5 cells, Fluo-8 calcium fluorescence, ACh EC80; P08912;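 active = inhibition above a per-plate cutoff, the mean of that plate's test compounds plus 3 SD, cut at about 27% in these data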
Each line names hits and unclear results; the compound was inactive in the other large screens. In the library only some 1.9% were active in any assay of this set; here they are far more common.

COc1ccc(-c2cc(C3CCN(c4ccc(C(C)=O)cc4[N+](=O)[O-])CC3)[nH]n2)cc1	none
CCCCn1c(N)c(N(CCC(C)C)C(=O)c2cc(Cl)nc3ccccc23)c(=O)[nH]c1=O	CHRM5 PAM 26
CNC(=S)N/N=C(\C)c1ccc(C)c(C)c1	CHRM4 antagonist 27
CCN(CC)CCCN(C(=O)c1ccccc1C)c1nc(-c2ccc(OC)cc2)cs1	none
CCOc1ccc(NC(=O)CN2C(=O)NC(C)(c3ccc(OC(F)F)cc3)C2=O)cc1 (stereo unspecified)	CHRM4 agonist 51
Cc1ccc([C@@H]2[C@@H]3C(=O)N(C)C(=O)[C@@H]3[C@]3(C)C(=O)N(Cc4ccccc4)CC(=O)N23)o1	CHRM5 PAM 22
O=C(COC(=O)c1ccc(F)c(S(=O)(=O)N2CCOCC2)c1)Nc1ccc(Cl)cn1	none
CCOC(=O)C1(C)CCCN1C(=O)c1cncc(Br)c1 (stereo unspecified)	none
CCOc1ccc(-c2cc(C(=O)Nc3ccc(C)c(NS(C)(=O)=O)c3)[nH]n2)c(C)c1	none
Cc1ccccc1N1Cc2ccccc2C1=O	none
C=CCN1C(=O)C(Cc2ccc(SC(F)F)cc2)SC1=Nc1ccc(C(=O)O)cc1 (stereo unspecified)	M5 antag 27.2
O=S(=O)(Nc1cc(Sc2ncn[nH]2)c(O)c2ccccc12)c1ccccc1	M5 antag 28
Oc1ccccc1NCC(O)Cn1ccc2ccccc21 (stereo unspecified)	CHRM4 antagonist 35
CCOc1cc(/C=N/NC(=O)c2ccccn2)ccc1OC(=O)c1ccc(F)cc1	none
COc1ccc(CCCNC(=O)C2Cc3c(-c4ccc5c(c4)OCO5)ccnc3O2)cc1 (stereo unspecified)	none
CC(c1nc2ccccc2[nH]1)n1c(=O)c(-c2cccnc2)nc2ccccc21 (stereo unspecified)	CHRM5 PAM 18.4
O=C(O)CP(=O)(c1ccccc1)c1ccccc1	CHRM4 PAM 22
CCN(CC(=O)Nc1ccc(OC)cc1)C(=O)Cc1ccsc1	CHRM4 PAM 22
CC(=O)C1=CCC(c2ccccc2)N(S(=O)(=O)c2ccc(Cl)cc2)C1 (stereo unspecified)	none
CCOC(=O)C1(CCOc2ccccc2)CCN(Cc2ccc(OC)c(O)c2)CC1	none
O=[N+]([O-])c1cccc(-c2nnc(C3CC3)o2)c1	CHRM5 PAM 36
COC(=O)C(C(=O)OC)C1C=CCN(C(C)=O)C1 (stereo unspecified)	none
O=S(=O)(CCc1nc2ccccc2[nH]1)c1ccc(Cl)cc1	CHRM4 PAM 23
C=CCN(Cc1ccc(Cl)s1)C(=O)c1ccc(F)c(S(=O)(=O)N2CCOCC2)c1	none
CC(C)(C)OC(=O)C(Oc1ccccc1[N+](=O)[O-])C(=O)OC(C)(C)C	none
COc1cc(CNCCc2c[nH]c3ccccc23)ccc1OCc1ccc(F)cc1	CHRM4 antagonist 47.0, CHRM4 agonist 47.3
Cc1ccc(CS(=O)(=O)c2ncc(Cl)c(C(=O)Nc3ccc(OC(F)F)cc3)n2)cc1	CHRM4 antagonist 55.8
Cc1ccc(-c2cc(C(=O)N3CCN(c4ccccc4O)CC3)c3ccccc3n2)cc1	none
O=C(Nc1nc2ccsc2c(=O)s1)c1ccc(F)cc1Cl	CHRM5 PAM 21
CC(C)c1ccc(C(C(=O)NC2CCCCC2)N(C(=O)c2csnn2)C2CC2)cc1 (stereo unspecified)	none
O=C(NCc1ccccc1)NCC12CC3CC(CC(C3)C1)C2	none
O=C(CSc1ccccc1)N1CCCC(Nc2ccccc2)C1 (stereo unspecified)	none
Cc1cccn2cc(CNS(=O)(=O)c3ccc4ccccc4c3)nc12	none
Cc1ccc(S(=O)(=O)N/N=C/c2ccc(OC3CSC3)cc2)cc1	CHRM5 agonist 37.8, CHRM4 agonist 42.2
Nc1cccc2[nH]c(=O)c3ccccc3c12	none
Cc1c(C(=O)NC2CCS(=O)(=O)C2)oc2ccccc12 (stereo unspecified)	M5 antag 27.1
CCCCNC(=S)Nc1ccc(Cl)cc1	none
O=C(NCc1cccnc1)c1cc(C2CCCN(S(=O)(=O)c3cccc4cccnc34)C2)on1 (stereo unspecified)	none
Cc1noc(C)c1COc1ccc(C(=O)NCCc2ccccn2)cc1	CHRM4 PAM 29.0
Cc1ccc(S(=O)(=O)N(C)C)cc1NC(=O)c1cc(-c2ccncc2)nc2ccccc12	none
CCOCCCNC(=O)C(c1ccc(OC)cc1)N(Cc1ccc2c(c1)OCO2)C(=O)c1ccccc1O (stereo unspecified)	none
OC[C@@H]1CN(Cc2ccncc2)C[C@H](n2cnc3c(N4CCCC4)ncnc32)O1	none
COc1cc2nc(N3CCN(C(=O)C4COc5ccccc5O4)CC3)nc(N)c2cc1OC (stereo unspecified)	CHRM4 antagonist 29.5
COc1cccc(-c2oc3c(c2C(=O)OCCN2CCCCC2)C(O)CCC3)c1 (stereo unspecified)	none
O=C(CC1C(=O)NCCN1CC1CCCCC1)NCc1cc(F)ccc1F (stereo unspecified)	M5 antag 27
O=C(CN1CCCC(O)C1)N1c2ccccc2Sc2ccc(C(F)(F)F)cc21 (stereo unspecified)	CHRM4 antagonist 65, M5 antag 41
CC(=O)Nc1ccc(Nc2ncnc3c2cnn3-c2ccccc2)cc1	CHRM4 antagonist 28
CCN1C(=O)N/C(=C/c2cc(C)n(Cc3ccccc3)c2C)C1=O	none
CC(C)NC(=O)C1Cc2c(-c3ccc(Cl)cc3)ccnc2O1 (stereo unspecified)	none
CCC(NC(=O)CCCc1ccccc1)c1ccccc1 (stereo unspecified)	none
O=C(Cn1nnc(-c2ccccc2NC(=O)c2cccs2)n1)Nc1ccccc1	CHRM5 PAM 20.9
COc1ccc(-c2csc(N(CCCN(C)C)C(=O)c3ccc(C)cc3)n2)cc1	CHRM4 antagonist 49, CHRM4 PAM 49
CC(=O)c1ccc(N2CCC(c3cc(-c4ccc(Cl)cc4)n[nH]3)CC2)c([N+](=O)[O-])c1	CHRM4 antagonist 29
COc1ccc(/C=C/C(=O)NC(=S)NNC(=O)c2cnccn2)cc1	none
O=C1CS(=O)(=O)c2ccccc2N1	none
CCn1c(SCC(=O)N(Cc2ccccc2)C2CCS(=O)(=O)C2)nc2ccccc2c1=O (stereo unspecified)	CHRM4 PAM 31
Cc1ccc(S(=O)(=O)NNC(=O)C2CCN(Cc3ccccc3)CC2)cc1	CHRM4 antagonist 41.2, M5 antag 52.7
CCCCCc1nc2sc3c(c2c(=O)n1NC(=O)c1ccc([N+](=O)[O-])cc1)CC(C)(C)OC3	M5 antag 34
